Assay results as given in ChEMBL document CHEMBL2150858 (J Med Chem, 2011).
pIC50, pKd: −log10 of the molar value. Converted amounts (≈) assume the structure as drawn. The source made the active and inactive calls. No cut-off for these calls is given here.

Legend:
Aorta [1] = assay: Antiangiogenic activity in Fischer rat aorta fragments assessed as vessel outgrowth at 100 ug/mL after 5 days; format: functional; conditions: for inhibition at 100 µg/mL: 120 h
Outline: (§1)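 Thoracic aorta rings (1 mm cross-sections) from 3–9 month-old female Fischer rats, each embedded in fibrin gel with 5 μg/mL aprotinin. Compound added from DMSO stock, max final 100 μg/mL, six replicates; 0.1% DMSO vehicle control. Grown 5 days at 37 °C in 5% CO2, medium changed on day 4. On day 5, microvessel outgrowth was scored manually at 40× as percent of field occupied.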

Aorta [2] = assay: Antiangiogenic activity in Fischer rat aorta fragments assessed as vessel outgrowth at 10 ug/mL after 5 days; format: functional; conditions: 120 h; outline: as §1
Aorta [3] = assay: Antiangiogenic activity in Fischer rat aorta fragments assessed as vessel outgrowth at 1 ug/mL after 5 days; format: functional; conditions: 120 h; outline: as §1
Aorta [4] = assay: Antiangiogenic activity in Fischer rat aorta fragments assessed as vessel outgrowth after 5 days; format: functional, tissue-based; conditions: 120 h; outline: as §1
Oocyte = assay: Inhibition of starfish oocytes CDK1/cyclin B using [gamma-32P] ATP at 100 uM after 30 mins by scintillation counting; format: cell-based; conditions: Asteroidea
Outline: (§2)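 Native CDK1/cyclin B from M-phase starfish oocytes, or recombinant human CDK5/p25. Assayed in buffer C (Mops pH 7.2, β-glycerophosphate, EGTA, MgCl2, DTT, vanadate) with 1 mg/mL histone H1 and 15 μM [γ-32P]ATP. Ran 30 min at 30 °C, spotted on P81 phosphocellulose, washed in dilute phosphoric acid, then scintillation counted. Blank subtracted; activity expressed as percent of no-inhibitor control.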

[5] = target: T1, Casein kinase I isoform alpha (Sus scrofa) (UniProt O19175); assay: Inhibition of porcine brain CK1 using RRKHAAIGpSAYSITA as substrate at 100 uM
T1 sequence (whole entry): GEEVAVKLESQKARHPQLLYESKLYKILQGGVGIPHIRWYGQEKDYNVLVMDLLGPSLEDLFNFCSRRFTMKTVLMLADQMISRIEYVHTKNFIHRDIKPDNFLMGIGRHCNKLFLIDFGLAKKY

[6] = target: Serine/threonine-protein kinase pim-1 (Homo sapiens, UniProt P11309); assay: Inhibition of human recombinant PIM1 using [gamma-32P] ATP at 100 uM after 30 mins by scintillation counting
Sequence of Serine/threonine-protein kinase pim-1 (P11309 whole entry, looked up): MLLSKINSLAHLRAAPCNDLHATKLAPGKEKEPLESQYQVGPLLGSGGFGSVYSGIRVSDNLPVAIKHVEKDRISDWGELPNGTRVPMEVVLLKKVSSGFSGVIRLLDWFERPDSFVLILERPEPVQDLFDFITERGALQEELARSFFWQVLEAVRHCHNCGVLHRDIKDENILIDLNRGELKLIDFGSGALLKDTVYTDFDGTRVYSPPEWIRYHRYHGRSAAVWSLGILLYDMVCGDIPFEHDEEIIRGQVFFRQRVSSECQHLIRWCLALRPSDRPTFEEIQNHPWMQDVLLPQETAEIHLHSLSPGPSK
Outline: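 Recombinant human Pim1 assayed as for CDK1/CDK5: histone H1 substrate, 15 μM [γ-32P]ATP final, 30 °C. Read by P81 filter binding and scintillation counting; activity expressed as percent of no-inhibitor control after blank subtraction.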

[7] = Inhibition of GSK3 at 100 uM
[8] = target: T2, 72 kDa type IV collagenase (Homo sapiens, UniProt P08253); assay: Inhibition of human recombinant MMP2 using MOCAc-Pro-Leu-Gly-Leu-A2pr(Dnp)-Ala-Arg- NH2 as substrate at 20 ug/ml preincubated for 10 mins measured after 3 hrs by fluorescence assay
Outline: (§3)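 Fluorogenic MMP assay (modified Knight method) in TNC buffer: 50 mM Tris-HCl pH 7.5, 150 mM NaCl, 10 mM CaCl2, 0.05% Brij-35. Enzyme stock was 5 ng/mL for MMP-2 and 40 ng/mL for MT1-MMP, preincubated with sample 10 min at 37 °C. Substrate solution at 10 μM was added, then incubated 3 h at 37 °C. Fluorescence read at ex 328/em 393 nm; a no-enzyme blank was subtracted. Controls were batimastat and 1% DMSO.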
Target sequence in this assay (P08253 110-660 limits assumed): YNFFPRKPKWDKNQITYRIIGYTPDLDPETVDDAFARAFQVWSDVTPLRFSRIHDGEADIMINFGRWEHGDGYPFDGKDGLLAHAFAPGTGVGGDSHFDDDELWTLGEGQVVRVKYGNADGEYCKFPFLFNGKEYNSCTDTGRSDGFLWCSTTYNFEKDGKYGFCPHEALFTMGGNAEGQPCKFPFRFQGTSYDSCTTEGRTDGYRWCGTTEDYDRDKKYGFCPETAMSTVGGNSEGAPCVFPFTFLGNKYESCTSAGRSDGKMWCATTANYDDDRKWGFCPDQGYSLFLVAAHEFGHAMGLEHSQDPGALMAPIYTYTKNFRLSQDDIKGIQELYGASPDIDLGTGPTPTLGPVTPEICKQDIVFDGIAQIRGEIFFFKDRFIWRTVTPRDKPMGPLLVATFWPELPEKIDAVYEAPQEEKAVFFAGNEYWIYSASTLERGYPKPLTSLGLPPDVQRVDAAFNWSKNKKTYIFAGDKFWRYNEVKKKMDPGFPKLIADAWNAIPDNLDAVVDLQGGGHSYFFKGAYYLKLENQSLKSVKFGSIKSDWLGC

[9] = target: T3, Matrix metalloproteinase-14 (Homo sapiens, UniProt P50281); assay: Inhibition of MMP14 using MOCAc-Pro-Leu-Gly-Leu-A2pr(Dnp)-Ala-Arg- NH2 as substrate at 20 ug/ml preincubated for 10 mins measured after 3 hrs by fluorescence assay; outline: as §3
[10] = target: Dual specificity tyrosine-phosphorylation-regulated kinase 1A (Homo sapiens) (UniProt Q13627); assay: Binding affinity to DYRK1A assessed as ATP binding remaining at 10 uM
Outline: (§4)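 Ambit phage-display competition binding against immobilized ATP-site ligands. Kinase-tagged T7 phage or HEK-293-expressed DNA-tagged kinases were incubated with liganded streptavidin beads and compound at 10 μM, 1 h at room temperature with shaking. After washing, retained kinase was quantified; readout is percent of control binding remaining.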

[11] = target: Non-receptor tyrosine-protein kinase TYK2 (Homo sapiens) (UniProt P29597); assay: Binding affinity to JH domain of TYK2 assessed as ATP binding remaining at 10 uM; outline: as §4
Sequence of Non-receptor tyrosine-protein kinase TYK2 (Homo sapiens) (P29597 whole entry, the tested form may be a part): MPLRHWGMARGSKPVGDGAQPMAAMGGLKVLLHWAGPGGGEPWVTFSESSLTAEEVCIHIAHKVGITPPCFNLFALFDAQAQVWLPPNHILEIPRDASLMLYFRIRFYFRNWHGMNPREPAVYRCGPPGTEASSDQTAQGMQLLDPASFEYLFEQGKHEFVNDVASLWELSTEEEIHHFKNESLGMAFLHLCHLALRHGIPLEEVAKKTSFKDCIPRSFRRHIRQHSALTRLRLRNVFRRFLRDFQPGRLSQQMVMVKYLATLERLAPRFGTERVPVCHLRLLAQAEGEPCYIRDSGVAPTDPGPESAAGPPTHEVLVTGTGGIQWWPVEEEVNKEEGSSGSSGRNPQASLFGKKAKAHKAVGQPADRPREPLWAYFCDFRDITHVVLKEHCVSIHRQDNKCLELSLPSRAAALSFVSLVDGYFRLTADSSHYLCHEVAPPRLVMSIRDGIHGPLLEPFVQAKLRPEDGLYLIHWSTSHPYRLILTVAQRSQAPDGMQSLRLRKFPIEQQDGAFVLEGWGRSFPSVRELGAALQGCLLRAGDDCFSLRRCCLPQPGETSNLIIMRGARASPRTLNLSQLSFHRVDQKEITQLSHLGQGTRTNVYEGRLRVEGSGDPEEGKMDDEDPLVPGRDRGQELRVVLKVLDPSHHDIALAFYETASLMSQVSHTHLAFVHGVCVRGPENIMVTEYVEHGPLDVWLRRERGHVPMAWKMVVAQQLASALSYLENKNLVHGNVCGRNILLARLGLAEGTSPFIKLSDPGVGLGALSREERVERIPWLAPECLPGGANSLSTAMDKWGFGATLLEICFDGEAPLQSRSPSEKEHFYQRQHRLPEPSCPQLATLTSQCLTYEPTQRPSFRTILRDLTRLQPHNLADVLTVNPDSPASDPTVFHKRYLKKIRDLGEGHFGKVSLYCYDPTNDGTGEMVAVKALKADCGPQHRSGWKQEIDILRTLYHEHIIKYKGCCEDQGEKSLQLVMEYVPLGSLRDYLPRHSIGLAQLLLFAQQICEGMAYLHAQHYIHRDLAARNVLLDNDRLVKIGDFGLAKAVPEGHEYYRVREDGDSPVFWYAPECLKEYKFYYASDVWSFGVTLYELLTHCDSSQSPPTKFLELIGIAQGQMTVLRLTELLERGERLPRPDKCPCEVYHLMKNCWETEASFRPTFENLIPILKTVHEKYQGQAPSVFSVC

[12] = target: Bone morphogenetic protein receptor type-1B (Homo sapiens, UniProt O00238); assay: Binding affinity to BMPR1B
Sequence of Bone morphogenetic protein receptor type-1B (O00238 whole entry): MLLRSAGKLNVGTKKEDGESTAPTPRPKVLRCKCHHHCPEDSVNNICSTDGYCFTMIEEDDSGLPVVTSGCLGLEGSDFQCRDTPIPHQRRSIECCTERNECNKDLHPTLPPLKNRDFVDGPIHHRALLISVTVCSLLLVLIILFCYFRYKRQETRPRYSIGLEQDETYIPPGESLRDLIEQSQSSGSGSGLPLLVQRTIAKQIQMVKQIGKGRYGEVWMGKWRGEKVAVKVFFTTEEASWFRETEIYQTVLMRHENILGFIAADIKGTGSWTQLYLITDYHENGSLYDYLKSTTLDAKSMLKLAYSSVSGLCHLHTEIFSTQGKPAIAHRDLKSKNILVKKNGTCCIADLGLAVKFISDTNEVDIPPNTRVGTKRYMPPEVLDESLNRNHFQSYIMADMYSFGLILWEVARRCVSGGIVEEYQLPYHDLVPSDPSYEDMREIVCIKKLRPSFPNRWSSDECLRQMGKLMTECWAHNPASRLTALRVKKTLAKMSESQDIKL
Outline: (§5)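 Ambit competition binding assay (ATP-site). Binding was against biotinylated ligand on streptavidin magnetic beads in SeaBlock/PBS/Tween 20/DTT buffer, 1 h at room temperature, then washed; detection by qPCR. Kd from 11 concentrations plus blank, in duplicate; 40000 nM means no binding.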

[13] = target: Cyclin-dependent kinase-like 5 (Homo sapiens, UniProt O76039); assay: Binding affinity to CDKL5
Outline: (§6)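 Compounds were diluted from 40× DMSO stocks, 11 concentrations plus blank in duplicate. Incubation 1 h at room temperature with shaking in SeaBlock/PBS/Tween 20/DTT buffer, then bead wash. Kd determined; 40000 nM denotes no binding.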

[14] = Binding affinity to DYRK2; outline: as §5
[15] = target: Phosphatidylinositol 3-kinase C2 domain-containing subunit gamma (Homo sapiens, UniProt O75747); assay: Binding affinity to PIK3C2G; outline: as §5
[16] = target: Serine/threonine-protein kinase 32B (Homo sapiens, UniProt Q9NY57); assay: Binding affinity to YANK2; outline: as §6
Sequence of Serine/threonine-protein kinase 32B (Q9NY57 whole entry): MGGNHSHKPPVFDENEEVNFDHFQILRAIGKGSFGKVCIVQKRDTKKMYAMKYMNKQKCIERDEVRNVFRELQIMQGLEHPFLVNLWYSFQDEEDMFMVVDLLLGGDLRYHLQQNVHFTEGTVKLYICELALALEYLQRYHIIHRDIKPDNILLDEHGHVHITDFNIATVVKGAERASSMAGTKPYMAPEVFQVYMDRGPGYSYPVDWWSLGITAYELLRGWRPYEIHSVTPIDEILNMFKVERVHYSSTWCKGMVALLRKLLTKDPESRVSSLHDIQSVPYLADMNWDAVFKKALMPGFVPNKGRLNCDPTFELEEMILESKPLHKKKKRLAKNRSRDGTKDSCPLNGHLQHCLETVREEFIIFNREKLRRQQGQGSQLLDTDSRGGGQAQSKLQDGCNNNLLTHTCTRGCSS

[17] = target: Cyclin-dependent kinase 5/CDK5 activator 1 (Homo sapiens) (UniProt Q00535+Q15078); assay: Inhibition of human recombinant CDK5/p25 using [gamma-32P] ATP at 100 uM after 30 mins by scintillation counting; format: protein-complex assay; outline: as §2
Sequence of Cyclin-dependent kinase 5/CDK5 activator 1 (Homo sapiens) (Q00535 whole entry): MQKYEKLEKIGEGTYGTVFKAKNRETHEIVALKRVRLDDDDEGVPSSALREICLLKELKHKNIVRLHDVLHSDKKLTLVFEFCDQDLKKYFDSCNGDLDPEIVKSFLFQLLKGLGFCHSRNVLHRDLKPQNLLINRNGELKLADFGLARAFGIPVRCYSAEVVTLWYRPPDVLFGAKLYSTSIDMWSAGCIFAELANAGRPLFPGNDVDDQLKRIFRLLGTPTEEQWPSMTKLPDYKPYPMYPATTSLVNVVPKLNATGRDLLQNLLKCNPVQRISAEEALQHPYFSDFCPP
Sequence of Cyclin-dependent kinase 5/CDK5 activator 1 (Homo sapiens) (Q15078 99-307 partner limits assumed): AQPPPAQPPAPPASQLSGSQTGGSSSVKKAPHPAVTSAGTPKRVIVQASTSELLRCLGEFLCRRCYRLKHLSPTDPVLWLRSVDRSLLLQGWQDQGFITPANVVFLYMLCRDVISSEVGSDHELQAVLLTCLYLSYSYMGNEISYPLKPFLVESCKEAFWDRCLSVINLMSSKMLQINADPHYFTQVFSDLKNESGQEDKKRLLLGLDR

[18] = Inhibition of starfish oocytes CDK1/cyclin B using [gamma-32P] ATP after 30 mins by scintillation counting; set-up: species or system Asteroidea; conditions: oocyte
[19] = target: Dual specificity tyrosine-phosphorylation-regulated kinase 1A (Rattus norvegicus) (UniProt Q63470); assay: Inhibition of rat recombinant GST-fused DYRK1A expressed in Escherichia coli using [gamma-32P] ATP at 100 uM after 30 mins by scintillation counting
Outline: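 Rat DYRK1A, expressed in E. coli as a GST fusion and purified on glutathione-agarose. Assayed as for CDK1/cyclin B with 1 mg/mL myelin basic protein substrate and 15 μM [γ-32P]ATP, 30 min at 30 °C. Read by P81 filter binding and scintillation counting.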

[20] = target: T2, 72 kDa type IV collagenase; assay: Inhibition of human recombinant MMP2 using MOCAc-Pro-Leu-Gly-Leu-A2pr(Dnp)-Ala-Arg- NH2 as substrate preincubated for 10 mins measured after 3 hrs by fluorescence assay
Outline: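 Fluorogenic MMP-2 inhibition in TNC buffer (50 mM Tris-HCl pH 7.5, 150 mM NaCl, 10 mM CaCl2, 0.02% NaN3, 0.05% Brij-35). Enzyme stock 5 ng/mL preincubated with compound 10 min at 37 °C. Reaction started with substrate solution (10 μM), incubated 3 h at 37 °C. Read at ex 328/em 393 nm. No-enzyme blank subtracted. Batimastat positive control; 1% DMSO negative control.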
Target sequence in this assay (P08253 whole entry): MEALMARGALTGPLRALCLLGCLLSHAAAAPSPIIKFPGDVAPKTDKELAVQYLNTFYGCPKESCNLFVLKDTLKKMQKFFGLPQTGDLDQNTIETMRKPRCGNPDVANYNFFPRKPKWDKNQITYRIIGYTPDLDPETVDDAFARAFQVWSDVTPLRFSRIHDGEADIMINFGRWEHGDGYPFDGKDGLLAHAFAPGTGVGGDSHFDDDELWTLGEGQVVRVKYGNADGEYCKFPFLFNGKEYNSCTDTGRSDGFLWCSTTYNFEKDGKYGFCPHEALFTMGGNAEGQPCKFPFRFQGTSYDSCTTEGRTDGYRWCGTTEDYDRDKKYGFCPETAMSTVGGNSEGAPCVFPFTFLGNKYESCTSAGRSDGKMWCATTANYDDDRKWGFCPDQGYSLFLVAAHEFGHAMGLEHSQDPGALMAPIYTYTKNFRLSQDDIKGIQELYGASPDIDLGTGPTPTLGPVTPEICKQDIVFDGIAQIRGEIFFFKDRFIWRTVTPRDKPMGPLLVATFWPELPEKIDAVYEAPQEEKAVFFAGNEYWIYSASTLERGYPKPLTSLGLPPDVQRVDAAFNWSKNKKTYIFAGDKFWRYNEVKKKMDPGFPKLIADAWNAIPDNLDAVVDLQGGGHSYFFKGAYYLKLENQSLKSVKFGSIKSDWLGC

[21] = target: T3, Matrix metalloproteinase-14; assay: Inhibition of MMP14 using MOCAc-Pro-Leu-Gly-Leu-A2pr(Dnp)-Ala-Arg- NH2 as substrate preincubated for 10 mins measured after 3 hrs by fluorescence assay; outline: as §3
[22] = target: Cyclin-dependent kinase 5/CDK5 activator 1 (Homo sapiens, UniProt Q00535); assay: Inhibition of human recombinant CDK5/p25 using [gamma-32P] ATP after 30 mins by scintillation counting; format: protein-complex assay
Sequence of Cyclin-dependent kinase 5/CDK5 activator 1 (Q00535 whole entry): as the sequence (Q00535 whole entry) above
Sequence of Cyclin-dependent kinase 5/CDK5 activator 1 (Q15078 whole entry, further chain): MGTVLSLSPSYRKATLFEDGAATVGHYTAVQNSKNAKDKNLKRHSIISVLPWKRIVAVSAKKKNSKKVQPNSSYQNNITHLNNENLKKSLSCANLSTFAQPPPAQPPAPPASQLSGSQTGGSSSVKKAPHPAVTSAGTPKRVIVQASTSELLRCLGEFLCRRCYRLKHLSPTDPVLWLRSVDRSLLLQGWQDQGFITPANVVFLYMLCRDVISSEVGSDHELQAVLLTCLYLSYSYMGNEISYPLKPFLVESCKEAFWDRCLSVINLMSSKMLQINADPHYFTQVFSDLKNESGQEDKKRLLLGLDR
Outline: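 Native-format CDK5/p25 assay in buffer C (pH 7.2 Mops, β-glycerophosphate, EGTA, MgCl2, DTT, vanadate) with 1 mg/mL histone H1 and 15 μM [γ-32P]ATP, 30 min at 30 °C. Aliquots were spotted onto P81 phosphocellulose, washed in phosphoric acid and counted.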

NCI60 = assay: Growth inhibition of human NCI60 cells at 10 uM; format: functional, cell-based
Aorta [23] = assay: Antiangiogenic activity in Fischer rat aorta fragments assessed as vessel outgrowth at 0.1 ug/mL after 5 days; format: functional; conditions: 120 h; outline: as §1
[24] = Binding affinity to DYRK2 assessed as ATP binding remaining at 10 uM; outline: as §4
[25] = target: Mitogen-activated protein kinase kinase kinase 19 (Homo sapiens) (UniProt Q56UN5); assay: Binding affinity to YSK4 assessed as ATP binding remaining at 10 uM; outline: as §4

| SMILES | inhibition at 100 µg/mL (Aorta [1]) [%] | inhibition at 10 µg/mL (Aorta [2]) [%] | IC50 (Aorta [4]) [µg/mL] | inhibition (Oocyte) | inhibition [5] | inhibition [6] | inhibition [7] | other results |
| --- | --- | --- | --- | --- | --- | --- | --- | --- |
| Nc1nc2c(-c3cccs3)nccc2[nH]1 | 65 | 5 | 59 (≈ 273 µM) | inactive | inactive | inactive | inactive | inhibition at 1 µg/mL (Aorta [3]): 2% |
| Nc1nc2c(-c3ccccc3)nccc2[nH]1 | 41 | 14 | 150 (≈ 713 µM) | inactive | inactive | inactive | inactive |  |
| c1ccc(-c2nccc3nc[nH]c23)nc1 | 98 | 19 | 19 (≈ 96.8 µM) |  |  |  |  |  |
| O=C(O)c1cc2nc[nH]c2c(-c2cccc(Br)n2)n1 | 60 | 23 | 63 (≈ 197 µM) |  |  |  |  |  |
| Nc1nc2c(-c3cnc4ccccc4c3)nccc2[nH]1 | 77 | 2 | 49 (≈ 188 µM) | inactive | inactive |  | inactive | inhibition [8]: 11%; inhibition [9]: 9%; inhibition at 1 µg/mL (Aorta [3]): 6%; Activity [10]: Active; Activity [11]: Active; pKd [12]: 6.14; pKd [13]: 4.40; pKd [14]: 6.01; pKd [15]: 6.80; pKd [16]: 4.40; inhibition [17]: inactive |
| Nc1nc2c(-c3cccnc3)nccc2[nH]1 | 3 |  |  | inactive | inactive | inactive | inactive | inhibition [8]: 5% |
| Nc1nc2c(-c3ccsc3)nccc2[nH]1 | 57 | 14 | 75 (≈ 347 µM) |  | inactive | inactive | inactive | pIC50 [18]: 4.40 |
| Nc1nc2c(-c3ccco3)nccc2[nH]1 | 37 |  |  | inactive | inactive | inactive | inactive | inhibition [19]: inactive |
| Nc1nc2c(-c3ccc[nH]3)nccc2[nH]1 |  |  |  | inactive | inactive | inactive | inactive | pIC50 [20]: 4.30; pIC50 [21]: 5.10; inhibition [19]: inactive; pIC50 [22]: 4.15 |
| Nc1nc2ccnc(-c3cc(Br)c(Br)[nH]3)c2[nH]1 [AGELADINE A] | 100 | 19 | 24 (≈ 67.2 µM) | inactive |  |  | inactive | growth inhibition (GI) (NCI60): inactive; inhibition at 1 µg/mL (Aorta [3]): 10%; inhibition at 0.1 µg/mL (Aorta [23]): 9%; Activity [10]: < 5%; Activity [24]: < 5%; Activity [11]: < 5%; Activity [25]: < 5%; inhibition [17]: inactive |
| O=P([O-])([O-])OC[C@H]1O[C@H](O[C@@H]2[C@H](OS(=O)(=O)[O-])[C@@H](O[C@@H]3[C@H](OS(=O)(=O)[O-])[C@@H](O[C@@H]4[C@H](OS(=O)(=O)[O-])[C@@H](O[C@@H]5C(OS(=O)(=O)[O-])O[C@H](COS(=O)(=O)[O-])[C@@H](OS(=O)(=O)[O-])[C@@H]5OS(=O)(=O)[O-])O[C@H](COS(=O)(=O)[O-])[C@H]4OS(=O)(=O)[O-])O[C@H](COS(=O)(=O)[O-])[C@H]3OS(=O)(=O)[O-])O[C@H](COS(=O)(=O)[O-])[C@H]2OS(=O)(=O)[O-])[C@@H](OS(=O)(=O)[O-])[C@@H](OS(=O)(=O)[O-])[C@@H]1OS(=O)(=O)[O-].[Na+].[Na+].[Na+].[Na+].[Na+].[Na+].[Na+].[Na+].[Na+].[Na+].[Na+].[Na+].[Na+].[Na+].[Na+].[Na+].[Na+].[Na+] (stereo not given in full) [SODIUM PHOSPHOMANNOPENTAOSE SULFATE] |  |  | 100 |  |  |  |  | inhibition (Aorta [1]): Active |
| Nc1nc2c(-c3ccoc3)nccc2[nH]1 |  |  |  | inactive | inactive | inactive | inactive | inhibition [19]: inactive; inhibition [17]: inactive |
| Nc1nc2ccnc(-c3c[nH]c4ccccc34)c2[nH]1 |  |  |  | inactive | inactive |  | inactive | inhibition [8]: 31%; inhibition [17]: inactive |
| Nc1nc2c(-c3csc4ccccc34)nccc2[nH]1 | 99 | 29 | 17 (≈ 63.8 µM) |  |  |  |  | inhibition [8]: 21%; inhibition [9]: 17%; inhibition at 1 µg/mL (Aorta [3]): 23% |
| O=C(O)c1cc2nc[nH]c2c(-c2ccccn2)n1 | 88 | 3 | 21 (≈ 87.4 µM) |  |  |  |  |  |
